Experimental data reported in publication PMC9926120 (The Journal of Biological Chemistry, 2022).

B4: His-tagged scRev7 (S. cerevisiae Rev7) (natural protein)
chain: MNRWVEKWLRVYLKCYINLILFYRNVYPPQSFDYTTYQSFNLPQFVPINRHPALIDYIEELILDVLSKLTHVYRFSICIINKKNDLCIEKYVLDFSELQHVDKDDQIITETEVFDEFRSSLNSLIMHLEKLPKVNDDTITFEAVINAIELELGHKLDRNRRVDSLEEKAEIERDSNWVKCQEDENLPDNNGFQPPKIKLTSLVGSDVGPLIIHQFSEKLISGDDKILNGVYSQYEEGESIFGSLF

How the values were obtained:
[1] = test system: scRev7; assay: SEC oligomeric state and stoichiometry; set-up: species or system S. cerevisiae; conditions: 20 mM Tris, 100 mM NaCl, 2 mM EDTA, 1 mM DTT, pH 8
Method in brief: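 scRev7 (MCS-1) co-expressed with scRev3 fragments or mutants (MCS-2) from pETDuet-1 in E. coli BL21(DE3); empty MCS-2 for apo-scRev7. Grown in 1L LB at 37 °C, induced with 1 mM IPTG at 20 °C overnight. Lysed by sonication in 20 mM sodium phosphate, 300 mM NaCl, 10 mM imidazole. Cobalt affinity, then Superdex 75 or 200 SEC with comparison of elution volumes.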

[2] = biological target: T1, MBP-scRev7 (Saccharomyces cerevisiae, UniProt P38927); assay: ITC of scRev3 peptides titrated into MBP-scRev7; type: binding, S. cerevisiae; conditions: 25 °C, 50 mM Tris, 100 mM NaCl, pH 8.4, 300 μM peptide titrated into 30 μM MBP-scRev7 in 2.5 μl increments, Fig. S5C
T1 sequence (P38927 1-245): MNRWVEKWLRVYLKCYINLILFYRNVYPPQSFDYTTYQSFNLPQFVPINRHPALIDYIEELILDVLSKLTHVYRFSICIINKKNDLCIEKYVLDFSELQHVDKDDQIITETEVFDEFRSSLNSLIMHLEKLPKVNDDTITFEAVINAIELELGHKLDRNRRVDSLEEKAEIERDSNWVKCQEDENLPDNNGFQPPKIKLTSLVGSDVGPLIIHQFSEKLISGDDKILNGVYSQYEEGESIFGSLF

[3] = biological target: T2, scRev7 fused to the maltose binding protein (MBP-scRev7) (S. cerevisiae, UniProt P38927 1-245); assay: ITC
T2 sequence: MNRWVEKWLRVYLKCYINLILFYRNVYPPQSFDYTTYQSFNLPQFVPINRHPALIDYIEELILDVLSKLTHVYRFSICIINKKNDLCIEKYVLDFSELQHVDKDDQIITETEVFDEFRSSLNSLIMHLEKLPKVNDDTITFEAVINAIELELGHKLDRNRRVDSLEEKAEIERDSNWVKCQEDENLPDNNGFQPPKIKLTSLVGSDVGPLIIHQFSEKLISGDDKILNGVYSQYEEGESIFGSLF

[4] = biological target: B4; assay: AUC
[5] = biological target: T3, scRev3-RBM12 (residues 510-629), co-expressed with scRev7 (S. cerevisiae, UniProt P14284 510-629); assay: AUC
T3 sequence: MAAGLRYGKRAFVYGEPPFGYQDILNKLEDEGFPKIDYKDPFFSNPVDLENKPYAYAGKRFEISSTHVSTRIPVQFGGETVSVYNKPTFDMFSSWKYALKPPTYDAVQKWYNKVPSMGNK

[6] = biological target: T4, truncated scRev3 fragment containing RBM2, but not RBM1 (residues 545-629) (S. cerevisiae, UniProt P14284 545-629); assay: SEC
T4 sequence: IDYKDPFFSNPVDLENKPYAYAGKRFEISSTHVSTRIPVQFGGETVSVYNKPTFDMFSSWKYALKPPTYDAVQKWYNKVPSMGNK

[7] = test system: scRev7; assay: Y2H of scRev7 and scRev3 fragments; type: binding, S. cerevisiae; conditions: scRev7-AD with scRev3 fragment-BD; yeast PJ694-A, 5 to 7 days at 30 °C
Method in brief: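 GAL4 AD and BD fusions of scRev7 and scRev3 RBM1, RBM2 or RBM12 (WT or mutant), tested in both orientations. Cells were transformed with 2.0 ug of each vector and grown in -LW broth at 30 °C for 3 to 5 days. They were then pelleted, resuspended in sterile water to normalise OD, serially diluted, and plated on -LW and -AHLW. Controls were empty vectors (negative) and AD/BD-fused mouse Rev7 dimerization (positive).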

## apo-scRev7: scRev7 overexpressed alone (MCS-2 of pETDuet-1 empty)
[1]
  SEC elution volume comparison: elute at similar volumes

## scRev3-zipper: scRev3-zipper (residues 573–594), linker region preceding RBM2 (SSTHVSTRIPVQFGGETVSVYN)
[2]
  binding (heat release): no heat release that would be consistent with binding

## scRev7/scRev3-RBM1: scRev7 co-expressed with scRev3-RBM1
[1]
  SEC elution volume comparison: elute at similar volumes

## scRev7/scRev3-RBM2: scRev7 co-expressed with scRev3-RBM2, 1:1 complex
[1]
  SEC elution volume comparison: elute at similar volumes

B1: scRev3-RBM2 peptide (residues 595-629) used for ITC (peptide)
peptide: KPTFDMFSSWKYALKPPTYDAVQKWYNKVPSMGNK
[3]
  stoichiometry N: 1

B2: scRev3-RBM1 peptide (residues 510-544) used for ITC (peptide)
peptide: MAAGLRYGKRAFVYGEPPFGYQDILNKLEDEGFPK
[3]
  stoichiometry N: 1

B3: scRev3-RBM2 (residues 595-629), co-expressed with scRev7 (domain or fragment)
chain: KPTFDMFSSWKYALKPPTYDAVQKWYNKVPSMGNK
[4]
  stoichiometry N: 1

## B4
[5]
  stoichiometry N: 2 scRev7 per scRev3-RBM12
[6]
  stoichiometry N: 1

B5: scRev3-RBM12: scRev3-RBM12 (residues 510–629), longer scRev3 construct containing both RBMs (protein)
chain: MAAGLRYGKRAFVYGEPPFGYQDILNKLEDEGFPKIDYKDPFFSNPVDLENKPYAYAGKRFEISSTHVSTRIPVQFGGETVSVYNKPTFDMFSSWKYALKPPTYDAVQKWYNKVPSMGNK
[7]
  growth on -AHLW plates: yeast grew on plates lacking adenine, histidine, leucine, and tryptophan
